Results published in ChEMBL document CHEMBL2407075, “Sulphonamido-quinoxalines: search for anticancer agent” (Eur J Med Chem, 2013).

Columns and labels:
Format in all cases: functional
[1] = tested on: SR; test: Growth inhibition of human SR cells assessed as cell growth at 10^-5 M after 48 hrs by sulforhodamine B assay; conditions: read-out: Activity
[2] = tested on: UACC-257; test: Growth inhibition of human UACC257 cells assessed as cell growth at 10^-7 M after 48 hrs by sulforhodamine B assay; conditions: UACC-257, 48 h, read-out: Activity
[3] = tested on: BT-549; test: Growth inhibition of human BT549 cells after 48 hrs by sulforhodamine B assay; conditions: BT-549, 48 h; for CC50: read-out: LC50 (the source's name)
Procedure, shortened: (§1)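 Adherent cells in RPMI 1640 with 5% FBS and 2 mM L-glutamine were plated at 5000–40,000 cells/well and grown 24 h. Five concentrations (0.01–100 µM, DMSO stock) were added for 48 h at 37 °C. Cells were fixed with cold TCA (10% final) and stained with SRB, read at 515 nm. GI50 came from log concentration–growth curves against time-zero and control plates.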

[4] = tested on: SF-268; test: Growth inhibition of human SF268 cells assessed as cell growth at 10^-8 M after 48 hrs by sulforhodamine B assay; conditions: SF-268, 48 h, read-out: Activity
[5] = tested on: IGROV-1; test: Growth inhibition of human IGROV1 cells assessed as cell growth at 10^-8 M after 48 hrs by sulforhodamine B assay; conditions: IGROV-1, 48 h, read-out: Activity
[6] = Growth inhibition of human HCC2998 cells after 48 hrs by sulforhodamine B assay; conditions: HCC 2998, 48 h; for CC50: read-out: LC50 (the source's name); procedure, shortened: as §1
[7] = tested on: TK-10; test: Growth inhibition of human TK10 cells after 48 hrs by sulforhodamine B assay; conditions: TK-10, 48 h; for CC50: read-out: LC50 (the source's name); procedure, shortened: as §1
[8] = tested on: COLO 205; test: Growth inhibition of human COLO205 cells assessed as cell growth at 10^-8 M after 48 hrs by sulforhodamine B assay; conditions: COLO 205, 48 h, read-out: Activity
Procedure, shortened: (§2)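 Five-dose NCI-60 run (0.01, 0.1, 1, 10 and 100 µM, as 10-fold dilutions from a DMSO stock made at 400× the top final level). Cells were grown in RPMI 1640 with 5% FBS and 2 mM glutamine and plated for 24 h. They were then exposed for 48 h at 37 °C and 5% CO2. TCA fixation was followed by SRB staining with A515 read-out. Percent growth was taken relative to time-zero and control plates.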

[9] = tested on: MCF7; test: Growth inhibition of human MCF7 cells assessed as cell growth at 10^-6 M after 48 hrs by sulforhodamine B assay; conditions: MCF7, 48 h, read-out: Activity
[10] = tested on: OVCAR-5; test: Growth inhibition of human OVCAR5 cells assessed as cell growth at 10^-5 M after 48 hrs by sulforhodamine B assay; conditions: OVCAR-5, 48 h, read-out: Activity
[11] = tested on: SK-MEL-28; test: Growth inhibition of human SK-MEL-28 cells after 48 hrs by sulforhodamine B assay; conditions: SK-MEL-28, 48 h; for CC50: read-out: LC50 (the source's name); procedure, shortened: as §1
[12] = tested on: OVCAR-5; test: Growth inhibition of human OVCAR5 cells assessed as cell growth at 10^-7 M after 48 hrs by sulforhodamine B assay; conditions: OVCAR-5, 48 h, read-out: Activity
[13] = tested on: CAKI-1; test: Growth inhibition of human CAKI-1 cells assessed as cell growth at 10^-7 M after 48 hrs by sulforhodamine B assay; conditions: CAKI-1, 48 h, read-out: Activity; procedure, shortened: as §2
[14] = tested on: SN12C; test: Growth inhibition of human SN12C cells assessed as cell growth at 10^-7 M after 48 hrs by sulforhodamine B assay; conditions: read-out: Activity
[15] = Growth inhibition of human NCI-ADR-RES cells assessed as cell growth at 10^-4 M after 48 hrs by sulforhodamine B assay; conditions: read-out: Activity
[16] = tested on: CAKI-1; test: Growth inhibition of human CAKI-1 cells assessed as cell growth at 10^-5 M after 48 hrs by sulforhodamine B assay; conditions: CAKI-1, 48 h, read-out: Activity; procedure, shortened: as §2
[17] = tested on: U-251; test: Growth inhibition of human U251 cells assessed as cell growth at 10^-8 M after 48 hrs by sulforhodamine B assay; conditions: U-251, 48 h, read-out: Activity
[18] = tested on: SF-539; test: Growth inhibition of human SF539 cells assessed as cell growth at 10^-8 M after 48 hrs by sulforhodamine B assay; conditions: SF-539, 48 h, read-out: Activity
[19] = tested on: HL-60(TB); test: Growth inhibition of human HL-60(TB) cells assessed as cell growth at 10^-6 M after 48 hrs by sulforhodamine B assay; conditions: HL-60, 48 h, read-out: Activity
Procedure, shortened: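 HL-60(TB) suspension cells were treated 48 h at 37 °C within the five-dose series (0.01–100 µM), fixed with 16% final TCA and SRB-stained, read at 515 nm. Percentage growth at each concentration = (Ti−Tz)/(C−Tz)×100, or (Ti−Tz)/Tz×100 when Ti<Tz, with time-zero (Tz) and untreated control (C) plates.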

[20] = tested on: HOP-92; test: Growth inhibition of human HOP92 cells assessed as cell growth at 10^-6 M after 48 hrs by sulforhodamine B assay; conditions: HOP-92, 48 h, read-out: Activity
Procedure, shortened: (§3)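 Five-dose screen at NCI. Cells in RPMI 1640 with 5% FBS and 2 mM L-glutamine, seeded at 5000–40,000 cells/well and grown 24 h at 37 °C, 5% CO2 before dosing, with time-zero plates TCA-fixed. Drug diluted from DMSO stock to 0.01, 0.1, 1, 10 and 100 µM final, 48 h. Cells fixed with cold TCA (10% final), stained with 0.4% SRB and read at 515 nm. Percent growth from Tz, control and test absorbances; GI50, TGI and LC50 from dose-response curves.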

[21] = tested on: COLO 205; test: Growth inhibition of human COLO205 cells assessed as cell growth at 10^-6 M after 48 hrs by sulforhodamine B assay; conditions: COLO 205, 48 h, read-out: Activity; procedure, shortened: as §2
[22] = tested on: A498; test: Growth inhibition of human A498 cells assessed as cell growth at 10^-7 M after 48 hrs by sulforhodamine B assay; conditions: A498, 48 h, read-out: Activity; procedure, shortened: as §2
[23] = tested on: SF-539; test: Growth inhibition of human SF539 cells assessed as cell growth at 10^-7 M after 48 hrs by sulforhodamine B assay; conditions: SF-539, 48 h, read-out: Activity
[24] = tested on: SNB-19; test: Growth inhibition of human SNB19 cells assessed as cell growth at 10^-8 M after 48 hrs by sulforhodamine B assay; conditions: SNB-19, 48 h, read-out: Activity
[25] = tested on: HOP-62; test: Growth inhibition of human HOP62 cells assessed as cell growth at 10^-7 M after 48 hrs by sulforhodamine B assay; conditions: HOP-62, 48 h, read-out: Activity; procedure, shortened: as §3
[26] = Growth inhibition of human HCC2998 cells assessed as cell growth at 10^-6 M after 48 hrs by sulforhodamine B assay; conditions: HCC 2998, 48 h, read-out: Activity; procedure, shortened: as §3
[27] = tested on: DU-145; test: Growth inhibition of human DU145 cells assessed as cell growth at 10^-5 M after 48 hrs by sulforhodamine B assay; conditions: DU-145, 48 h, read-out: Activity; procedure, shortened: as §2
[28] = tested on: SK-MEL-28; test: Growth inhibition of human SK-MEL-28 cells assessed as cell growth at 10^-6 M after 48 hrs by sulforhodamine B assay; conditions: SK-MEL-28, 48 h, read-out: Activity
[29] = tested on: PC-3; test: Growth inhibition of human PC3 cells assessed as cell growth at 10^-6 M after 48 hrs by sulforhodamine B assay; conditions: PC-3, 48 h, read-out: Activity

Row | SMILES | growth at 10 µM [1] [%] | growth at 0.1 µM [2] [%] | CC50 [3] [µM] | growth at 0.01 µM [4] [%] | growth at 0.01 µM [5] [%] | CC50 [6] [µM] | TGI [7] [µM] | CC50 [7] [µM] | growth at 0.01 µM [8] [%] | growth at 1 µM [9] [%] | growth at 10 µM [10] [%] | TGI [11] [µM] | CC50 [11] [µM] | growth at 0.1 µM [12] [%] | growth at 0.1 µM [13] [%] | growth at 0.1 µM [14] [%] | growth at 100 µM [15] [%] | growth at 10 µM [16] [%] | growth at 0.01 µM [17] [%] | growth at 0.01 µM [18] [%] | also measured
1 | O=S(=O)(Nc1ccccn1)c1ccc2nc(-c3ccccc3)c(-c3ccccc3)nc2c1 | -42 | 103 | > 100 | 93 | 103 | > 100 | > 100 | > 100 | 98 | 87 | 8 | > 100 | > 100 | 93 | 93 | 93 | 58 | -11 | 99 | 96 | GI50 [3]: 1.58 µM; growth at 1 µM [19]: 74%; growth at 1 µM [20]: 77%; growth at 1 µM [21]: 94%; growth at 0.1 µM [22]: 87%; growth at 0.1 µM [23]: 94%; growth at 0.01 µM [24]: 100%; growth at 0.1 µM [25]: 101%; growth at 1 µM [26]: 100%; growth at 10 µM [27]: 31%; growth at 1 µM [28]: 96%; growth at 1 µM [29]: 60%
2 | O=S(=O)(Nc1ccc(Cl)cc1)c1ccc2nc(-c3ccccc3)c(-c3ccccc3)nc2c1 | -48 | 99 | > 100 | 94 | 102 | > 100 | > 100 | > 100 | 101 | 93 | 6 | > 100 | > 100 | 92 | 88 | 96 | 69 | -35 | 97 | 99 | TGI [6]: > 100 µM; growth at 1 µM [19]: 89%; growth at 1 µM [20]: 78%; growth at 1 µM [21]: 103%; growth at 0.1 µM [22]: 76%; growth at 0.1 µM [23]: 96%; growth at 0.01 µM [24]: 100%; growth at 0.1 µM [25]: 100%; growth at 1 µM [26]: 102%; growth at 10 µM [27]: 26%; growth at 1 µM [28]: 91%; growth at 1 µM [29]: 63%
